Inhibition and IC50 data for 45 compounds are collected here from ChEMBL document CHEMBL1132585, “New N-(pyridin-4-yl)-(indol-3-yl)acetamides and propanamides as antiallergic agents” (J Med Chem, 1999).

The species entered for test [1] is Mus musculus. Put plainly: Percent inhibition of anti-CD3 mAb stimulated interleukin-4 release from mice splenocytes by 10 uM compound. The class given is functional.
The species named for test [2] is Mus musculus. Put plainly: Percent inhibition of anti-CD3 mAb stimulated interleukin-5 release from […] by 10 uM. The class given is functional. The method in brief: (§1)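 D10.G4.1 Th-2 cells (4 × 10⁴/well) in medium without Rat T-STIM for 3.5 h, then exposed to drug at 10 µM for 30 min and stimulated with anti-CD3 mAb (final 1:100) for 16 h. IL-4 or IL-5 content of the supernatant is read against solvent control. Mean of three experiments, each run in duplicate.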

The species named for test [3] is Rattus norvegicus. Briefly: Inhibition of histamine release in rat mast cells. The test is classed as functional, cell-based.
The species named for test [4] is Mus musculus. Put plainly: Percent inhibition of anti-CD3 mAb stimulated interleukin-4 release from […] by 10 uM. The class given is functional. The method in brief:
as §1

For test [5], the species on record is Mus musculus. Put plainly: Compound was evaluated for IL 4 production inhibition from mice splenocytes stimulated by anti-CD3 mAb. The class given is functional. The method in brief:
(§2)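 Th-2 clone D10.G4.1, restimulated with conalbumin (100 µg/mL) plus mitomycin C-treated AKR/J splenocytes as antigen-presenting cells, thawed and grown 3 days with Rat T-STIM. Cells at 4 × 10⁴/well, 3.5 h without T-STIM, drug 30 min (DMSO ≤0.1%). Stimulated with anti-CD3 mAb (final 1:100) for 16 h; IL-4 or IL-5 measured in supernatant. IC50 estimated over a concentration range.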

For test [6], the species on record is Mus musculus. Briefly: Compound was evaluated for IL 5 production inhibition from mice splenocytes stimulated by anti-CD3 mAb. The test is classed as functional. The method in brief: as §2
Test [7] concerns Rattus norvegicus. Put plainly: Compound was evaluated in vivo for inhibition of Ovalbumin induced rhinitis in anesthetized rats after topical administration (nasal perfusion). The class given is functional, organism-based. A digest of the protocol: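 Male Brown Norway rats sensitized ip with OVA 0.5 mg/kg + Al(OH)₃ 7.5 mg/kg, used on day 20-21 under thiopental (50 mg/kg ip). Nasal cavity perfused with PBS; drug given by 30 min topical perfusion in PBS, iv 30 min or po 60 min before OVA challenge.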

Test [8] is filed under the species Rattus norvegicus. Put plainly: Inhibition of tetraethylammonium chloride(TEA)-induced acetylcholine hyperactivity in rat tracheal segments by the compound. The class given is functional. To be noted: Trachea. A digest of the protocol: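 Male Wistar rat tracheal rings in Krebs-Henseleit at 37 °C, 1 g preload, isotonic. Acetylcholine cumulative curves run alone, with TEA (10 mM, 30 min), and with drug (30 min before TEA) plus TEA. Percent inhibition of hyperreactivity taken from contraction at 100 µM acetylcholine, 3-5 preparations; screening at 30 µM, and IC50 by regression from 3-4 concentrations if inhibition exceeds 50%.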

The species entered for test [9] is Mus musculus. Briefly: Compound was evaluated for IL 5 production inhibitio from mice splenocytes stimulated by anti-CD3 mAb. The class given is functional. The method in brief: as §2

Broadly, the inhibition is how much of the control response was suppressed. A word on the IC50: it is the midpoint of a concentration-inhibition curve. Higher therefore signals a need for much substance.

The source made the active and inactive calls. No cut-off for these calls is given here.

Turning to `O=C(Cc1cn(-c2ccc(F)cc2)c2ccccc12)Nc1ccncc1`, the inhibition at 10 µM in test [1] was determined as 31%; in test [2], 48%. This compound had an IC50 in test [3] of 0.302 µM.

In the case of `O=C(CCc1c[nH]c2ccc(F)cc12)Nc1ccncc1`, in test [4], the inhibition entry is “inactive”. The same compound gave an inhibition at 10 µM in [2] of 25%. Further, the IC50 in test [3] is 2.21 µM.

Take `O=C(CCc1cn(Cc2ccc(F)cc2)c2ccccc12)Nc1ccncc1`: the inhibition at 10 µM in [1] was 2.9%; in [2] it was 22%. In [3], this compound came in with an IC50 of 0.22 µM.

For `O=C(Cc1cn(Cc2ccccc2)c2ccc(F)cc12)Nc1ccncc1`, the inhibition result in [4] was “inactive”. The inhibition at 10 µM in [2] was 48%. It took 0.06 µM to reach half-maximal inhibition in [3] (IC50).

Regarding `O=C(Cc1cn(-c2ccc(F)cc2)c2ccc(F)cc12)Nc1ccncc1`, the results for the IC50 in [5] and in test [6] were 9.7 µM and 4.56 µM, respectively. The inhibition at 10 µM in test [1] turned out to be 51%; in [2], 71%.

Regarding `Cc1c(CC(=O)Nc2ccncc2)c2cc(Cl)ccc2n1Cc1ccc(F)cc1`, the values for the inhibition at 10 µM in test [1] and in test [2] were 28% and 26%, respectively.

Consider `COc1ccc2c(c1)c(CC(=O)Nc1ccncc1)cn2-c1ccc(F)cc1`, for which the inhibition at 10 µM in [1] amounted to 24%; in test [2], 22%.

Take `O=C(CCc1cn(Cc2ccc(F)cc2)c2ccc(F)cc12)Nc1ccncc1`: the inhibition result in test [4] is “inactive”. The inhibition at 10 µM in test [2] was determined as 37%. In test [3], this compound returned an IC50 of 0.38 µM.

For `O=C(Cc1c[nH]c2ccc(F)cc12)Nc1ccncc1`, the inhibition entry in test [4] was “inactive”. The compound further yielded a half-inhibitory concentration (IC50) in test [3] of more than 10 µM.

For the compound `CC(C)c1ccc2c(c1)c(CC(=O)Nc1ccncc1)cn2Cc1ccc(F)cc1`, the inhibition result in test [4] is “inactive”. In test [2], this compound registered an inhibition at 10 µM of 23%.

In the case of `Cc1[nH]c2ccc(Cl)cc2c1CC(=O)Nc1ccncc1`, the inhibition result in test [4] is “inactive”. In [3], this compound had a half-maximal inhibitory concentration (IC50) of more than 10 µM.

In the case of `O=C(Cc1cn(Cc2ccc(F)cc2)c2ccc(F)cc12)Nc1ccncc1`, the inhibition entry in test [4] was “inactive”. Further, in [2], testing at 10 µM gave an inhibition of 43%.

As for `Cc1c(CC(=O)Nc2ccncc2)c2cc(F)ccc2n1Cc1ccc(F)cc1`, the values for the half-inhibitory concentration (IC50) in test [5], in test [6] and in test [3] were 10.2 µM, 7.87 µM and 0.4 µM, respectively. Besides, the values for the inhibition at 10 µM in test [1] and in [2] were 49% and 61%, respectively.

For the compound `COc1ccc2[nH]c(C)c(CC(=O)Nc3ccncc3)c2c1`, the inhibition entry in [4] is “inactive”.

Consider `CC(C)c1ccc2[nH]cc(CCC(=O)Nc3ccncc3)c2c1`, for which the inhibition entry in test [4] was “inactive”. In addition, at 10 µM the inhibition in [2] was 28%. This compound had a half-maximal inhibitory concentration (IC50) in test [3] of 3.12 µM.

Consider `COc1ccc2c(c1)c(CCC(=O)Nc1ccncc1)cn2Cc1ccccc1`, for which the inhibition result in [4] is “inactive”. In addition, the 50% inhibitory concentration (IC50) in test [3] was determined as 3.9 µM.

Regarding `O=C(Cc1cn(Cc2ccc(F)cc2)c2ccc(Cl)cc12)Nc1ccncc1`, the results for the IC50 in [5], in test [6] and in test [3] were more than 10 µM, 8.8 µM and 0.23 µM, respectively. For the same compound, the inhibition entry in [4] was “inactive”. In addition, 10 µM produced 54% inhibition in [2].

As to `CC(C)c1ccc2c(c1)c(CCC(=O)Nc1ccncc1)cn2Cc1ccccc1`, the inhibition entry in test [4] is “inactive”. The compound further showed an inhibition at 10 µM in test [2] of 25%. In test [3], this compound returned a half-inhibitory concentration (IC50) of 6 µM.

On to `COc1ccc2[nH]cc(CCC(=O)Nc3ccncc3)c2c1`, for which, in test [4], the inhibition result was “inactive”. For the same compound, testing at 10 µM in test [2] gave an inhibition of 26%.

As for `O=C(Cc1cn(Cc2ccccc2)c2ccc(Cl)cc12)Nc1ccncc1`, the inhibition at 10 µM in test [1] was 39%; in test [2], 49%.

With `CC(C)c1ccc2c(c1)c(CCC(=O)Nc1ccncc1)cn2Cc1ccc(F)cc1`, in [4], the inhibition result is “inactive”. Further, in test [3], the 50% inhibitory concentration (IC50) turned out to be 5.34 µM.

For `COc1ccc2[nH]cc(CC(=O)Nc3ccncc3)c2c1`, in test [4], the inhibition entry is “inactive”. For the same compound, in test [3], the IC50 is more than 10 µM.

In the case of `O=C(Cc1cn(Cc2ccc(F)cc2)c2cc(O)ccc12)Nc1ccncc1`, the inhibition at 10 µM was found to be 29% in test [1] and 37% in [2]. This compound also displayed an IC50 in test [3] of 0.94 µM.

For the compound `Cc1[nH]c2ccc(F)cc2c1CC(=O)Nc1ccncc1`, in test [4], the inhibition result was “inactive”. This compound also came in with an IC50 in test [3] of 10.1 µM.

For `Cc1[nH]c2ccc(C(C)C)cc2c1CC(=O)Nc1ccncc1`, in [4], the inhibition result was “inactive”. Moreover, half-maximal inhibition in [3] (IC50) required 2.8 µM.

`c1ccc(CN(CC2=NCCN2)c2ccccc2)cc1` [ANTAZOLINE]: half-maximal inhibition in test [7] (IC50) required 1.26 µM.

With `O=C(Cc1c[nH]c2ccc(Cl)cc12)Nc1ccncc1`, the inhibition entry in test [4] is “inactive”. For the same compound, the midpoint of inhibition in test [3], the IC50, lay at 4.5 µM.

As for `COc1ccc(CCN(C)CCCC(C#N)(c2ccc(OC)c(OC)c2)C(C)C)cc1OC` (stereo unspecified) [VERAPAMIL], the IC50 in test [8] was determined as 1.3 µM.

On to `Cc1c(CC(=O)Nc2ccncc2)c2cc(C(C)C)ccc2n1Cc1ccc(F)cc1`, for which the inhibition entry in [4] was “inactive”. For the same compound, the IC50 in test [3] is 6.9 µM.

`COc1ccc(CN(CCN(C)C)c2ccccn2)cc1` [PYRILAMINE] came in with an IC50 in [7] of 7.41 µM.

Regarding `COc1ccc(CCN2CCC(Nc3nc4ccccc4n3Cc3ccc(F)cc3)CC2)cc1` [ASTEMIZOLE], the values for the IC50 in test [5], in [6] and in test [3] were 8 µM, 3.3 µM and 6.5 µM, respectively. Further, the results for the inhibition at 10 µM in test [1] and in test [2] were 66% and 74%, respectively.

In the case of `O=C(CCc1cn(Cc2ccccc2)c2ccc(F)cc12)Nc1ccncc1`, the inhibition at 10 µM in [1] came out at 27%; in test [2], 42%. The half-inhibitory concentration (IC50) in [3] is 0.42 µM.

Regarding `Cc1c(CC(=O)Nc2ccncc2)c2cc(F)ccc2n1Cc1ccccc1`, the inhibition result in [4] was “inactive”. In addition, the inhibition at 10 µM in test [2] worked out at 41%. Moreover, in test [3], half-maximal inhibition (IC50) was put at 0.48 µM.

`C[C@@H]1C[C@H]2[C@@H]3CCC4=CC(=O)C=C[C@]4(C)[C@@]3(F)[C@@H](O)C[C@]2(C)[C@@]1(O)C(=O)CO` [DEXAMETHASONE]: the half-inhibitory concentration (IC50) in test [5] came out at 0.0047 µM; in [9], 0.0035 µM.

As to `O=C(CCc1c[nH]c2ccc(Cl)cc12)Nc1ccncc1`, the inhibition at 10 µM was found to be 26% in [1] and 25% in [2]. This compound had a 50% inhibitory concentration (IC50) in test [3] of 1.46 µM.

As for `COc1ccc2c(CC(=O)Nc3ccncc3)cn(Cc3ccc(F)cc3)c2c1`, the half-inhibitory concentration (IC50) in test [5] was 9.8 µM; in test [6], 2.28 µM; in [3] it was 0.33 µM. Further, the inhibition at 10 µM came to 51% in test [1] and 76% in test [2].

Take `Cc1c(CC(=O)Nc2ccncc2)c2cc(C(C)C)ccc2n1Cc1ccccc1`: the inhibition entry in test [4] is “inactive”. Further, at 10 µM the inhibition in [2] was 34%. Besides, it took 7.54 µM to reach half-maximal inhibition in test [3] (IC50).

Consider `O=C(CCc1cn(Cc2ccccc2)c2ccc(Cl)cc12)Nc1ccncc1`, for which, in test [4], the inhibition result was “inactive”. The compound further displayed an IC50 in test [3] of 0.74 µM.

Consider `O=C(CCCc1cn(Cc2ccc(F)cc2)c2ccccc12)Nc1ccncc1`, for which the inhibition at 10 µM was 31% in test [1] and 42% in test [2]. The same compound yielded a concentration for half-maximal inhibition (IC50) in [3] of 0.51 µM.

In the case of `O=C(CCc1cn(Cc2ccc(F)cc2)c2ccc(Cl)cc12)Nc1ccncc1`, in test [4], the inhibition result was “inactive”. The compound also displayed an inhibition at 10 µM in test [2] of 41%. For the same compound, the IC50 in test [3] turned out to be 1.3 µM.

`CC(C)(C)c1ccc(C(O)CCCN2CCC(C(O)(c3ccccc3)c3ccccc3)CC2)cc1` (stereo unspecified) [TERFENADINE]: the IC50 in [5] is 4.95 µM; in test [9] it was 3.96 µM.

Turning to `COc1ccc2c(c1)c(CCC(=O)Nc1ccncc1)cn2Cc1ccc(F)cc1`, in test [4], the inhibition entry was “inactive”.

Take `CC(C)c1ccc2[nH]cc(CC(=O)Nc3ccncc3)c2c1`: the results for the inhibition at 10 µM in test [1] and in test [2] were 33% and 29%, respectively. In addition, the IC50 in test [3] amounted to 4.92 µM.

Consider `COc1ccc2c(c1)c(CC(=O)Nc1ccncc1)c(C)n2Cc1ccc(F)cc1`, for which the inhibition result in [4] is “inactive”. Testing at 10 µM in test [2] gave an inhibition of 22%. In addition, half-maximal inhibition in test [3] (IC50) was put at 5 µM.

Regarding `COc1ccc2c(c1)c(CC(=O)Nc1ccncc1)cn2Cc1ccccc1`, the inhibition at 10 µM in test [1] was determined as 33%; in test [2], 38%. This compound also had an IC50 in test [3] of 2.8 µM.
